Assay outcomes: PubChem BioAssay, several laboratories
This is a sample that favours compounds with a hit; in the whole collection about 3.7% have one here.
eIF4E-4G inh: eIF4E/eIF4G interaction inhibition in translation initiation. inhibition, % at 21.7 µM. TR-FRET eIF4E-eIF4GI(517-606) binding, 2 h. actives 0.37% (n = 220,000). P63073+Q04637
p47phox inh: p47phox (human) inhibition. P14598. p47phox/p22phox peptide binding, fluorescence polarization, 2 h. inhibition, % at 24.7 µM. actives 0.53% (n = 220,000). AID 1274
14-3-3 Bad PPI: disrupts binding of bovine 14-3-3 zeta to phospho-Bad peptide. P63103. TR-FRET 14-3-3zeta/Dy647-pBad peptide displacement, 1 h. inhibition, % at 21.7 µM. actives 0.71% (n = 220,000);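 active = inhibition above about 70%, limit read from the data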
WT yeast gro inh: growth inhibition of WT yeast, mitochondrial fusion screen | inhibition, % at 10 µM | mitochondrial fusion phenotypic screen, WT strain | actives 2.1% (n = 190,000) | AID 1362; in the data active = inhibition above about 58%; tested in S. cerevisiae
RBBP9 inhibitor: human RBBP9 hydrolase inhibition; O75884; recombinant RBBP9, FP-Rh probe fluorescence polarization; inhibition, % at 7.94 µM; actives 0.2% (n = 220,000); AID 1515;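 active = inhibition above the campaign mean of all tested compounds plus 3 SD, cut at about 14% in these data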
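Measured by: FP readout at 525/598 nm; material: recombinant human RBBP9; also added: Serine-hydrolase probe FP-Rh, 375 nM pre-mixing; medium: Tris buffer pH 8.0, NaCl, Pluronic; replication: one well per compound; doses: one concentration, 7.94 µM nominal, 0.794% DMSO; timing: preincubation 30 min plus labeling 45 min at 25 °C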
EBV gp42 inh: inhibitors of Epstein-Barr virus glycoprotein 42. Q1HVG2. Fluorescence polarization binding assay, mP read-out. inhibition, % (tested at 21.74 µM). actives 0.42% (n = 220,000); in the data active = inhibition above about 50%
Numbers stand for hits; n = inactive; x = not tested or not shown; + = active, no number; [ ] = dose if it differs, or a comment.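 The calls were made as follows, unless noted: active = inhibition above about 30% (limit read from the data); inactive = the rest.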

SMILES | eIF4E-4G inh | p47phox inh | 14-3-3 Bad PPI | WT yeast gro inh | RBBP9 inhibitor | EBV gp42 inh
Cc1cnc(NC(=O)c2ccc(-c3nc4ccccc4s3)o2)s1 | 59[fluorescence artefact?] | n | n | n | n | n
Cc1ccc(NCC(=O)N/N=C/c2cc3ccccc3nc2Cl)cc1 | n | n | n | 67.9 | n | n
COc1ccc(-n2nnnc2SCC#CCO)cc1 | n | n | n | n | n | n
COc1ccc(C(C)=O)cc1COC(=O)CNC(=O)c1ccc(Cl)cc1 | n | 193.7 | n | n | n | n
O=C(O)c1cccc(-c2ccc(/C=c3/sc4nc5ccccc5n4c3=O)o2)c1 | 39 | n | n | x | n | n
Cc1cc(N2CCN(C(=O)c3ccco3)CC2)n2nc(C)c(-c3ccccc3)c2n1 | n | n | n | 63.0 | n | n
CC(=O)c1c(C)n(CC(=O)NCc2ccco2)c2ccccc12 | n | n | n | n | n | n
CCOC(=O)c1sc(/N=C/c2c(C)[nH]n(-c3ccccc3)c2=O)c(C#N)c1C | n | n | n | 77.3 | n | n
Cc1oc2cc(O)ccc2c(=O)c1-c1nncn1-c1ccccc1 | n | n | n | n | n | 108
O=C(C1=C(O)C(=O)N(c2nccs2)C1c1ccccc1)c1cc2ccccc2o1 (stereo not drawn) | n | n | n | x | n | 157
COc1ccc(CCN(Cc2nc3ccccc3c(=O)[nH]2)C(=O)c2ccco2)cc1OC | x | n | x | n | n | 98
CC1CCc2c(sc3ncnc(N4CCOCC4)c23)C1 (stereo not drawn) | n | n | n | n | n | n
O=C(c1cccc(Cl)c1)N1CCN(Cc2ccccc2F)CC1 | n | n | 84 | n | n | n
COc1ccc2nc(N3CCCCC3)c(C#N)cc2c1 | n | n | n | n | n | 57.9
COc1ccc(-c2cnnc(N/N=C/c3ccc(-c4ccc([N+](=O)[O-])cc4)o3)n2)cc1 | 31 | 60 | 94 | n | n | n
O=c1[nH][nH]c(=O)n1-c1ccccc1 | n | n | n | n | n | n
Cc1cc(Cl)ccc1Oc1ncc(CN2CCN(c3ccccc3)CC2)s1 | n | n | n | 64 | n | n
O=C(COc1cccc(Br)c1)NN=C1c2ccccc2-c2ccccc21 | n | 68 | n | n | n | n
CCCCN(C)C(=S)Nc1ccc(Oc2ccccc2)cc1 | n | n | n | 59 | n | n
Nc1cc(C(=O)O)c(N)c2c1C(=O)c1ccccc1C2=O | n | + | n | x | n | 119.0
O=[N+]([O-])c1cc(Br)c(O)c(C=Nc2ccc(N3CCOCC3)cc2)c1 | n | n | n | n | n | n
COc1ccc(Cl)cc1NC(=S)NCCc1c[nH]c2ccccc12 | n | n | n | n | n | n
Cn1c(N)c(C(=O)COC(=O)[C@@H]2CCCN2S(=O)(=O)c2ccc(Cl)cc2)c(=O)n(C)c1=O | n | n | n | n | n | n
CCCCC1=CC2=CC(=O)C(C)(OC(=O)CC)C(=O)C2=CN1CC(C)C (stereo not drawn) | n | n | n | x | x | n
N=c1c2c(n(Cc3cccc(Cl)c3)c3c1CCC3)CCCC2 | n | n | n | 62.4 | n | n
SMILES | eIF4E-4G inh | p47phox inh | 14-3-3 Bad PPI | WT yeast gro inh | RBBP9 inhibitor | EBV gp42 inh
CC(=C\c1ccco1)/C=C(\C#N)C(=O)NCCc1c[nH]c2ccccc12 | n | n | n | n | n | n
Fc1ccc(Cn2nnnc2CN2CCN(C3CCCC3)CC2)cc1 | n | n | 78 | n | n | n
CC1CC(C)CN(CCCNC(=O)c2csc3c2CCCC3)C1 (stereo not drawn) | n | n | n | n | n | n
O=C1NC[C@@H](Cc2cccc3ccccc23)N(CC2(c3ccccc3)CC2)C1=O | n | n | n | x | x | n
CCCCC(=O)O[C@H]1CC[C@H]2[C@@H]3CCc4cc(O)ccc4[C@H]3CC[C@]12C | n | n | n | 90.6 | n | n
COc1cc(N2CCCC2)c(OC)cc1/C=C(/C#N)c1cccc(F)c1 | n | n | n | n | n | 108
O=C(O)[C@H](Cc1ccccc1)NC(=O)N1CCN(c2ccc(F)cc2)CC1 | n | n | n | x | n | n
COCCN(CCOC)C(=O)COC(=O)c1ccc(Cl)c(S(=O)(=O)N(C)c2ccccc2)c1 | n | n | n | n | n | n
Cc1cc(Br)c2c(c1)/C(=C/C(=O)c1cccs1)C(=O)N2 | n | n | n | n | n | n
COC(=O)CNC(c1ccccc1)c1cc(Cl)ccc1NC(=O)c1cccc(Cl)c1 (stereo not drawn) | n | n | n | 58 | n | n
COc1cc2ccccc2c2c1CCCC2=O | n | n | n | n | n | n
Cc1ccc(S(=O)(=O)n2c3ccc(F)cc3c3nc(C)sc32)cc1 | n | n | n | 78 | n | n
O=[N+]([O-])c1ccc(O)c(-c2nc(-c3ccccc3)c(-c3cccs3)[nH]2)c1 | n | n | n | 72.2 | n | n
O=C(O)CCC(=O)Nc1ccc(Br)cc1C(=O)c1ccc(Cl)cc1 | n | n | n | x | n | n
COc1cccc(N2CN(CCc3ccccc3)CNC2=S)c1 | n | n | n | x | n | n
CC(Sc1nnc2ccccn12)C(=O)NCc1ccc2c(c1)OCO2 (stereo not drawn) | n | n | n | n | n | n
C/C(CCc1ccc2c(c1)OCO2)=N\N=C(/N)SC1CC(=O)N(c2ccc(Cl)cc2)C1=O (stereo not drawn) | n | n | n | 65.2 | n | n
O=C(O)c1ccccc1NCc1ccco1 | n | n | n | x | n | n
CCSc1nnc(-c2ccncc2)o1 | n | n | n | n | n | n
Cc1ccc(CNS(=O)(=O)c2ccccc2[N+](=O)[O-])cc1 | n | n | n | n | n | n
Cc1ccc(O)c(NC2=C(Cl)C(=O)N(Cc3ccccc3)C2=O)c1 | 31.4 | n | n | n | n | n
COc1ccccc1C(=O)Nc1ccc(Br)cc1C | n | n | n | n | n | n
O=C(CCC(=O)N1CCN(S(=O)(=O)c2ccc(Cl)cc2)CC1)Nc1cccc(Br)c1 | n | n | n | n | n | n
Cc1c(C=N)c(O)n(C)c(=O)c1C#N | n | n | n | x | n | n
c1ccc(COc2ccc(OCCN3CCCCC3)cc2)cc1 | n | n | n | n | n | n
SMILES | eIF4E-4G inh | p47phox inh | 14-3-3 Bad PPI | WT yeast gro inh | RBBP9 inhibitor | EBV gp42 inh
CCC(C)N=C1CC(C)(C)CC(=O)/C1=C(/O)Cc1ccccc1 (stereo not drawn) | n | n | n | n | n | n
O=S(=O)(c1ccc(Br)s1)N1CCN(c2ncccn2)CC1 | n | n | n | n | n | n
CCn1c(=O)c([N+](=O)[O-])c(NCc2ccco2)c2ccccc21 | n | n | n | x | n | n
Cc1ccc(C(NC(=O)N2CCOCC2)=C(Cl)Cl)cc1F | n | 42 | n | n | n | n
OCC1CCCN(c2nc(CN3CCCCC3)nc3scc(-c4ccccc4)c23)C1 (stereo not drawn) | n | n | n | n | n | n
CCc1ccc(CCC(=O)Nc2ccc(OC)cc2)o1 | n | n | n | n | n | n
